According to ChEMBL document CHEMBL1149247, “New COX-2/5-LOX inhibitors: apoptosis-inducing agents potentially useful in prostate cancer chemotherapy” (J Med Chem, 2004):
Values belong to the compound of their own block, whether it stands above or below them. Activity calls are given as the source filed them. The calls are words filed in the database; no cut-off is given here.

Tests used:
PC-3 [1] = experiment: Cell cycle arrest in human PC3 cells by accumulation at S phase at 100 uM after 72 hrs by FACS flow cytometry; format: functional
In short: (§1)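 LNCaP or PC 3 cells seeded in 6-well plates, synchronized 24 h in serum-free medium, treated 72 h with varying compound concentrations; trypsinized cells pooled with supernatants, pelleted, fixed in cold ethanol overnight at 4 °C, then 30 min in PBS with RNase and propidium iodide. FACScan flow cytometry quantified sub-G1 (sub-diploid), G1, S and G2-M fractions as percent of cells.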

LNCaP [2] = experiment: Cell cycle arrest in human LNCaP cells by accumulation at G1 phase at 100 uM after 72 hrs by FACS flow cytometry; format: functional; in short: as §1
LNCaP [3] = experiment: Cell cycle arrest in human LNCaP cells by accumulation at S phase at 100 uM after 72 hrs by FACS flow cytometry; format: functional; in short: as §1
[4] = molecular target: Prostaglandin G/H synthase 1 (Homo sapiens, UniProt P23219); experiment: Inhibition of COX1 expressed in CHO cells assessed as inhibition of arachidonic acid-stimulated PGE2 production by enzyme immunoassay; format: functional, cell-based
Sequence of Prostaglandin G/H synthase 1 (P23219 whole entry): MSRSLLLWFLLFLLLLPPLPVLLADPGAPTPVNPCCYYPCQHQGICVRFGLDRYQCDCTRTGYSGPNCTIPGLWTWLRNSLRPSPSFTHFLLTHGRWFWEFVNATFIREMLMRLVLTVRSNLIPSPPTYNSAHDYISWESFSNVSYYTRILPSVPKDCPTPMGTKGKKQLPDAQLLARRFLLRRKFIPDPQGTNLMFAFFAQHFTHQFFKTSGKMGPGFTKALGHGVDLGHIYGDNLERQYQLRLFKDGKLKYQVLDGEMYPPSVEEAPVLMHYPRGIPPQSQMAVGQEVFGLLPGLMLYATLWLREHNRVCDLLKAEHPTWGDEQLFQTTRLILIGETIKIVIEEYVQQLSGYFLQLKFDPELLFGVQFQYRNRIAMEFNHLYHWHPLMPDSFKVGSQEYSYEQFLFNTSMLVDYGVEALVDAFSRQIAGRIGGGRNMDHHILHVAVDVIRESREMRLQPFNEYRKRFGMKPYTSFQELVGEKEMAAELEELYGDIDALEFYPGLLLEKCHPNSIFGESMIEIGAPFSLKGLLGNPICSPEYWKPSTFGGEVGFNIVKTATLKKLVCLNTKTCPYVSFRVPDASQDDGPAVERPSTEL

PC-3 [5] = experiment: Cell cycle arrest in human PC3 cells by accumulation at G2M phase at 100 uM after 72 hrs by FACS flow cytometry; format: functional; in short: as §1
[6] = molecular target: T1, Polyunsaturated fatty acid 5-lipoxygenase (Homo sapiens, UniProt P09917); experiment: Inhibition of 5LOX in human whole blood assessed as inhibition of calcium ionophore A 23187-stimulated 5HETE production by HPLC analysis; format: functional, tissue-based
T1 sequence (P09917 whole entry): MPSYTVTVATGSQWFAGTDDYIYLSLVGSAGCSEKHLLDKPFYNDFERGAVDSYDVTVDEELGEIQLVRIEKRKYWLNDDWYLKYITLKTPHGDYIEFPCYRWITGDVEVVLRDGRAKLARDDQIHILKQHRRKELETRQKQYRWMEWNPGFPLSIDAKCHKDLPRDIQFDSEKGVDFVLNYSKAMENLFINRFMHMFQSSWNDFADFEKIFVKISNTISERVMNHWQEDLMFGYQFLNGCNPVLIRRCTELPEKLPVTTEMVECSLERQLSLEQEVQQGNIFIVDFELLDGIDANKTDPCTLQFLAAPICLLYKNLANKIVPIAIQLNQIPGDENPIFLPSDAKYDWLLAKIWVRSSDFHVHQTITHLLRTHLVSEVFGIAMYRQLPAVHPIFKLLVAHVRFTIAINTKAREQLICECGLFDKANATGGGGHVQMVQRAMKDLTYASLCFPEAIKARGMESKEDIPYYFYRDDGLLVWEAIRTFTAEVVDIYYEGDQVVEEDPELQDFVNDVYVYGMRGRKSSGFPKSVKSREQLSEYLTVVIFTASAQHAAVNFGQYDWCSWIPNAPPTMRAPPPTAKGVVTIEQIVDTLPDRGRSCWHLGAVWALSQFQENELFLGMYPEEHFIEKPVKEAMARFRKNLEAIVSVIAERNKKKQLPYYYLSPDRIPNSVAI
In short: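 Heparinized human whole blood, 1 mL aliquots, preincubated 15 min at 37 °C with compound or DMSO vehicle; then stimulated with 40 μM A 23187 for 15 min at 37 °C. 5-HETE extracted into ethyl acetate, then HPLC on a C18 column, methanol/water/acetic acid 80:20:0.08, pH 6.0, UV at 234 nm. IC50 from n = 2.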

PC-3 [7] = experiment: Cell cycle arrest in human PC3 cells by accumulation at subG1 phase at 100 uM after 72 hrs by FACS flow cytometry; format: functional; in short: as §1
LNCaP [8] = experiment: Cell cycle arrest in human LNCaP cells by accumulation at S phase at 10 uM after 72 hrs by FACS flow cytometry; format: functional; in short: as §1
LNCaP [9] = experiment: Antiproliferative activity against androgen-sensitive human LNCaP cells after 72 hrs by MTT test; format: functional, cell-based
In short: (§2)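 Prostate carcinoma cells kept at 37 °C, 5% CO2 in RPMI 1640 with 10% fetal calf serum; seeded 1.8 × 10⁴ (PC 3) or 5.0 × 10⁴ (LNCaP) cells/well, grown 3 days, serum-starved 24 h for synchronization, then exposed 72 h to compounds in medium (<0.1% DMSO); growth read by colorimetric MTT. Mean of at least four independent determinations; single-dose lines at 100 μM.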

LNCaP [10] = experiment: Cell cycle arrest in human LNCaP cells by accumulation at G2M phase at 10 uM after 72 hrs by FACS flow cytometry; format: functional; in short: as §1
LNCaP [11] = experiment: Cell cycle arrest in human LNCaP cells by accumulation at G1 phase at 10 uM after 72 hrs by FACS flow cytometry; format: functional; in short: as §1
LNCaP [12] = experiment: Cell cycle arrest in human LNCaP cells by accumulation at G2M phase at 100 uM after 72 hrs by FACS flow cytometry; format: functional; in short: as §1
PC-3 [13] = experiment: Antiproliferative activity against androgen-independent human PC3 cells at 100 uM after 72 hrs by MTT test; format: functional; in short: as §2
LNCaP [14] = experiment: Cell cycle arrest in human LNCaP cells by accumulation at subG1 phase at 10 uM after 72 hrs by FACS flow cytometry; format: functional; in short: as §1
PC-3 [15] = experiment: Cell cycle arrest in human PC3 cells by accumulation at G1 phase at 100 uM after 72 hrs by FACS flow cytometry; format: functional; in short: as §1
LNCaP [16] = experiment: Cell cycle arrest in human LNCaP cells by accumulation at subG1 phase at 100 uM after 72 hrs by FACS flow cytometry; format: functional; in short: as §1
PC-3 [17] = experiment: Antiproliferative activity against androgen-independent human PC3 cells after 72 hrs by MTT test; format: functional, cell-based; conditions: PC-3, 72 h; in short: as §2
PC-3 [18] = experiment: Cell cycle arrest in human PC3 cells by accumulation at G1 phase at 10 uM after 72 hrs by FACS flow cytometry; format: functional; in short: as §1
PC-3 [19] = experiment: Cell cycle arrest in human PC3 cells by accumulation at subG1 phase at 10 uM after 72 hrs by FACS flow cytometry; format: functional; in short: as §1
[20] = molecular target: T2, Prostaglandin G/H synthase 2 (Homo sapiens, UniProt P35354); experiment: Inhibition of COX2 expressed in CHO cells assessed as inhibition of arachidonic acid-stimulated PGE2 production by enzyme immunoassay
T2 sequence (P35354 whole entry): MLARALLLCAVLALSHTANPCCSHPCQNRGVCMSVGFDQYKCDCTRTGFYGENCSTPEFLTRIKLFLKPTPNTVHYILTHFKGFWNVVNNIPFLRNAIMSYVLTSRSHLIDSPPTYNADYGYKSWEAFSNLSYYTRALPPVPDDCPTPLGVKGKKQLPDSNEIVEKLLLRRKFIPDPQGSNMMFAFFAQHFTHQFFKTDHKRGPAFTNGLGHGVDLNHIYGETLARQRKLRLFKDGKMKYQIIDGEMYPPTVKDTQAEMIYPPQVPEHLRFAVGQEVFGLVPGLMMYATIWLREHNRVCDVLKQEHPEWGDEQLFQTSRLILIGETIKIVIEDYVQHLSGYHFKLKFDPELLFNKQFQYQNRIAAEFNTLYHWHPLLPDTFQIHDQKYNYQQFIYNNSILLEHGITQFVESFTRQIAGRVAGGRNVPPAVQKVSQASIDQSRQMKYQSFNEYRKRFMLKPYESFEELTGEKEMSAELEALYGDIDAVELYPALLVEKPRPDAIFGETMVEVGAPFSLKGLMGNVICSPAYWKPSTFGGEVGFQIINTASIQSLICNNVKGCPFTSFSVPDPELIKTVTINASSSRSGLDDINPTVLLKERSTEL

PC-3 [21] = experiment: Inhibition of MMP9 secretion in androgen-independent human PC3 cells; format: functional, cell-based
PC-3 [22] = experiment: Cell cycle arrest in human PC3 cells by accumulation at S phase at 10 uM after 72 hrs by FACS flow cytometry; format: functional; in short: as §1
PC-3 [23] = experiment: Cell cycle arrest in human PC3 cells by accumulation at G2M phase at 10 uM after 72 hrs by FACS flow cytometry; format: functional; in short: as §1
Homo sapiens = organism: Homo sapiens; experiment: Selectivity for COX2 over COX1
In short: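 Ratio of COX-1 to COX-2 IC50s, each taken from PGE2 production in CHO cells transfected with COX-1 or with COX-2. Cells were seeded and, 18 h later, given fresh Ham's F12 with 10% fetal calf serum with or without compound. After 10 min they were stimulated with arachidonic acid, then for 10 min with calcium ionophore A 23187. Intracellular PGE2 was read by enzyme immunoassay, n = 2.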

- IC50 [4]: 26.1 µM
- IC50 [6]: 0.3 µM
- IC50 (LNCaP [9]): 83.4 µM
SMILES: COC1(c2cc(F)cc(OCc3cc(-c4ccccc4)n(-c4ccc(S(C)(=O)=O)cc4)n3)c2)CCOCC1
- Activity (PC-3 [1]): 5.1%
- Activity (LNCaP [2]): 74.2%
- Activity (LNCaP [3]): 9.9%
- Activity (PC-3 [5]): 25.9%
- Activity (PC-3 [7]): 1.2%
- Activity (LNCaP [8]): 11.2%
- Activity (LNCaP [10]): 14.7%
- Activity (LNCaP [11]): 70.1%
- Activity (LNCaP [12]): 12%
- Activity (PC-3 [13]): 45%
- Activity (LNCaP [14]): 3.6%
- Activity (PC-3 [15]): 67.8%
- Activity (LNCaP [16]): 3.9%

- IC50 (PC-3 [17]): 45.9 µM
- IC50 [4]: 25.7 µM
- IC50 [6]: 0.74 µM
- IC50 [20]: 0.1 µM
- IC50 (LNCaP [9]): 49.7 µM
- Selectivity ratio (Homo sapiens): 257
SMILES: COC1(c2cc(F)cc(OCc3cc(-c4ccccc4)n(-c4ccc(S(N)(=O)=O)cc4)n3)c2)CCOCC1
- Activity (PC-3 [18]): 71.5%
- Activity (PC-3 [19]): 2.1%
- Activity (LNCaP [8]): 6.9%
- Activity (LNCaP [10]): 8.2%
- Activity (LNCaP [11]): 74.2%
- Activity (PC-3 [21]): Active
- Activity (LNCaP [14]): 10.8%
- Activity (PC-3 [22]): 6.6%
- Activity (PC-3 [23]): 19.5%
